Test results published in PMC3424550 (Nucleic Acids Research, 2012).
Values belong to the compound of their own block, whether it stands above or below them.

Assays:
[1] = biological target: GMP-extended TEC (TEC17), E. coli RNAP (Escherichia coli, UniProt P0A8T7+P0A8V2); assay type: binding
[2] = biological target: T1, E. coli RNAP TEC (Escherichia coli, UniProt P0A8T7+P0A8V2); experiment: Time-resolved nucleotide addition; assay type: biochemical; details: i − 7 6-MI TECs; 200 µM NTP, 25°C
[3] = biological target: T1, E. coli RNAP TEC; experiment: PPi release, coupled PPase / MDCC-PBP stopped-flow assay; assay type: biochemical
[4] = test system: TEC; details: absence of the next incoming substrate NTP; cited from earlier work
[5] = biological target: TEC assembled with wild-type E. coli RNAP (Escherichia coli, UniProt P0A8T7+P0A8V2); experiment: Equilibrium TGT titration of extended TECs, fluorescence of base analogs; assay type: binding
How it was run: (§1)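 E. coli RNAP TECs (template strand limiting at 1 µM) on a synthetic scaffold, with 6-MI or 2-AP in the template or 2-AP added at the RNA 3′ end. Extended 10 min at 25°C in TB10 (pH 7.5) with 5 µM substrate and 0.2 nM yeast PPase. TGT added afterwards, 5 min more. Emission peaks: 6-MI 420 nm (ex 340), 2-AP 375 nm (ex 330). KTGT from a dissociation-equilibrium fit; errors are SD of best-fit estimates.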

[6] = biological target: TEC assembled using β′M932A RNAP (Escherichia coli, UniProt P0A8T7+P0A8V2, M932A); experiment: Equilibrium TGT titration of extended TECs, β′M932A RNAP; assay type: binding
How it was run: as §1

[7] = biological target: TEC assembled using β′R933A RNAP (Escherichia coli, UniProt P0A8T7+P0A8V2, R933A); experiment: Equilibrium TGT titration of extended TECs, β′R933A RNAP; assay type: binding; details: β′Arg933 substituted with alanine
How it was run: as §1

[8] = biological target: TEC assembled using β′H936A RNAP (Escherichia coli, UniProt P0A8T7+P0A8V2, H936A); experiment: Equilibrium TGT titration of extended TECs, β′H936A RNAP; assay type: binding; details: β′His936 substituted with alanine
How it was run: as §1

[9] = test system: ΔTL RNAP TEC; experiment: Equilibrium TGT titration of extended TECs, ΔTL RNAP; assay type: binding, Escherichia coli; details: AMP-extended TEC, TL domain replaced by a two-alanine linker
How it was run: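 Two-alanine-linker ΔTL RNAP TECs (template strand limiting at 1 µM) with a base-analog fluorophore in the template. Extended 1.5 h at 25°C in TB10 (pH 7.5) with 5 µM substrate and 0.2 nM yeast PPase. TGT added post-catalytically for 5 min more. Fluorescence taken at the emission peak: 6-MI 420 nm (ex 340) or 2-AP 375 nm (ex 330). Titration fitted to dissociation-equilibrium equations.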

[10] = biological target: β′N458D TEC (Escherichia coli, UniProt P0A8T7+P0A8V2, N458D); experiment: Equilibrium TGT titration of extended TECs, β′N458D RNAP; assay type: binding; details: AMP-extended β′N458D TEC
How it was run: as §1

[11] = biological target: T1, E. coli RNAP TEC; assay type: biochemical; details: time-resolved, saturating TGT (5 µM)
[12] = test system: RNAP; details: cited from earlier work

- decrease in fluorescence upon CMPcPP binding to the TEC [1]: ~15%
- effect on fluorescence in the absence of TGT [1]: failed to increase fluorescence
- effect on TGT action ([1]; templated CMPcPP): able to counter the effect of TGT
Compound: Nc1ccn([C@@H]2O[C@H](COP(=O)(O)CP(=O)(O)OP(=O)(O)O)[C@@H](O)[C@H]2O)c(=O)n1 [CMPcPP, cytidine-5′-[(α,β)-methyleno]triphosphate]

- nucleotide addition, half-life [2]: ~0.02 s
Compound: O=c1ccn([C@@H]2O[C@H](COP(=O)(O)O)[C@@H](O)[C@H]2O)c(=O)[nH]1 [UMP]

- nucleotide addition, half-life [2]: ~0.008 s
Compound: Nc1ccn([C@@H]2O[C@H](COP(=O)(O)O)[C@@H](O)[C@H]2O)c(=O)n1 [CMP]

More lines, now with the values behind:

Compound: Nc1ncnc2c1ncn2[C@@H]1O[C@H](COP(=O)(O)O)[C@@H](O)[C@H]1O [AMP]
- nucleotide addition, half-life [2]: ~0.02 s

Compound: Nc1nc2c(ncn2[C@@H]2O[C@H](COP(=O)(O)O)[C@@H](O)[C@H]2O)c(=O)[nH]1 [GMP]
- nucleotide addition, half-life [2]: ~0.02 s

Compound: O=P(O)(O)OP(=O)(O)O [PPi, pyrophosphate]
- PPi to MDCC-PBP·Pi conversion rate ([3]; 10 µM PPase): 120 s⁻¹
- rate of PPi release from the TEC ([3]; same TEC as Johnson et al., PPase-MDCC-PBP method): 120 s⁻¹
- rate of PPi release from the TEC [4]: 2.9 s⁻¹

Compound: CC(=O)O[C@@H]1[C@H](N)[C@@H](OP(=O)(O)O)[C@@]2(C(=O)O)CS[C@@](O)(C(N)=O)[C@@H]1O2 [TGT, tagetitoxin]
- quenching of the fluorescence of 3′ RNA 2-AP by TGT ([5]; 2-AP ribonucleoside monophosphate-extended TEC, wild-type): 2 fold
- increase of apparent TGT binding constant relative to rNMP-extended TECs ([5]; TECs lacking a 2′-OH group at the RNA 3′ end): ~10 fold
- increase in KTGT relative to rNMP-extended TECs ([5]; TECs lacking a 3′ OH group at the RNA 3′ end): approximately 5 fold
- effect on translocation state of extended TECs ([5]; TGT added post-catalytically): quantitatively moves extended TECs into the pre-translocated state
- quenching of the fluorescence of 3′ RNA 2-AP by TGT ([6]; 2-AP ribonucleoside monophosphate-extended β′M932A TEC): did not quench
- apparent KTGT relative to wild-type TEC ([6]; β′M932A TEC, higher): 5 fold
- increase in KTGT relative to wild-type [7]: > 7 fold
- increase in KTGT relative to wild-type [8]: > 7 fold
- response of TEC to TGT action [9]: completely resistant
- move into the pre-translocated state at saturating TGT concentrations [10]: ≤ 20%
- effect on forward translocation [11]: does not affect the rate of forward translocation
- effect on pyrophosphorolysis [12]: strongly inhibit
